Experimental data gathered from unrelated publications.
Target: Casein kinase I isoform gamma-2 (CSNK1G2, Homo sapiens, UniProt P78368)

CC(C)(C)c1nc(-c2cccc(NS(=O)(=O)c3c(F)cccc3F)c2F)c(-c2ccnc(N)n2)s1 — remaining activity (enzyme activity, inhibitor, radiometric; 1 µM): 101%
CN(CCCC(F)(F)F)c1nccc(-c2cnn3ncccc23)n1 — remaining binding (binding; 1 µM): 100%
NS(=O)(=O)c1cc(NC(=O)Cc2ccccc2)ccc1Oc1cccc(Cl)c1 — remaining binding (cell-free assay, competition with immobilised ligand; 1 µM): 100%
Cc1cc(NC(=O)c2cccc3cc(-c4cccc5[nH]nc(N)c45)ccc23)ccc1F — activity vs control (enzyme activity, inhibitor; 0.1 µM): 102%
O=C(CSc1nc2nccnc2c(=O)n1CCc1ccccc1)Nc1nccs1 — inhibition (enzyme activity, inhibitor; 10 µM): 14%
CC(C)(O)[C@H]1CC[C@H](Nc2ccc3ncc(-c4cccc(C(F)(F)F)c4)n3n2)CC1 — remaining activity (enzyme activity, inhibitor; 1 µM): 96.1%
COc1cc2ncnc(Nc3ccc(F)c(Cl)c3)c2cc1OCCCN1CCOCC1 — remaining signal (cell-free assay; 0.5 µM): 98.1%
CN1CC(Oc2cnc(C#N)cc2-c2ccn3nc(NC(=O)C4CC4)cc3c2)C1 — inhibition (enzyme activity, inhibitor; 1 µM): -2%
CNC(=O)c1cc(Oc2ccc(NC(=O)Nc3ccc(Cl)c(C(F)(F)F)c3)cc2)ccn1 — inhibition (enzyme activity, inhibitor; 0.3 µM): 5%
CC1=C(C#N)[C@@H](c2ccc3[nH]nc(C)c3c2)C(C#N)=C(c2ccc(Cl)cc2)N1 — remaining binding (cell-free assay, competition with immobilised ligand; 1 µM): 100%
COc1cc2ncnc(Nc3ccc(Oc4ccccc4)cc3C)c2cc1OC — inhibition (enzyme activity, inhibitor; 1 µM): 5%
O=C(NCCCC1CCCCC1)c1ccc(CNC(=O)c2cnn(-c3ccccc3)c2C(F)(F)F)cc1 — remaining binding (cell-free assay, competition with immobilised ligand; 0.1 µM): 96%
Cc1ccc(Nc2nccc(N(C)c3ccc4c(C)n(C)nc4c3)n2)cc1S(N)(=O)=O — remaining signal (cell-free assay, inhibitor; 0.5 µM): 96.9%
O=C(Nc1cnn(-c2csc(C(=O)NC3COC3)c2)c1)Nc1ccccc1Cl — remaining activity (enzyme activity, inhibitor; 5 µM): 98.5%
C[C@@H]1CCN(C(=O)CC#N)C[C@@H]1N(C)c1ncnc2[nH]ccc12 — remaining signal (cell-free assay, inhibitor; 0.5 µM): 95.4%
Cc1sc(C(=O)NC2COC2)cc1-n1cc(NC(=O)Nc2c(F)cccc2Cl)cn1 — remaining activity (enzyme activity, inhibitor; 10 µM): 104%
C[C@H](NC(=O)c1cnc2n1[C@](C)(Cc1ccc(C#N)cc1)C(=O)N2c1cc(Cl)c(F)c(Cl)c1)C(=O)NC1(c2ccccn2)CC1 — remaining binding (cell-free assay, competition with immobilised ligand; 1 µM): 90%
Cc1ccc(NC(=O)c2ccc(C)c(C(F)(F)F)c2)cc1C#Cc1nn(C2CCC(O)CC2)c2ncnc(N)c12 (stereo not shown) — remaining signal (cell-free assay; 10 µM): 114%
CN1CCN(c2cnc3c(C4CCN(C(=O)c5ccc(OC(F)(F)F)cc5N)CC4)ncnc3c2)CC1 — remaining binding (cell-free assay, competition with immobilised ligand; 1 µM): 100%
COc1cc(Nc2c(C#N)cnc3cc(OCCCN4CCN(C)CC4)c(OC)cc23)c(Cl)cc1Cl — remaining signal (cell-free assay; 0.5 µM): 98.3%
C[C@@H]1CN(c2cc(-c3n[nH]c4ccc(OC5(C)CC5)cc34)ncn2)C[C@H](C)O1 — remaining binding (cell-free assay, competition with immobilised ligand; 0.1 µM): 100%
CCCS(=O)(=O)Nc1ccc(F)c(C(=O)c2c[nH]c3ncc(-c4ccc(Cl)cc4)cc23)c1F — inhibition (enzyme activity, inhibitor; 1 µM): < 10%
